Screens from PubChem.
CHOP inhibitor: CHOP inhibition in unfolded protein response; CHO-K1 CHOP-promoter luciferase, tunicamycin-induced, 15-18 h; inhibition, % at 10 µM; 220,000 compounds, 3.8% hits; AID 2732;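 active = compounds that reduced the stress-induced luciferase reporter signal by more than about 70% of percent inhibition, limit read from the data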
Arbovirus anti: antivirals against arbovirus infection; 200,000 compounds, 0.37% hits; inhibition, % at 10 µM; arbovirus infection cell-based antiviral screen; AID 1251; in the data active = inhibition above about 30%
Rad51 HR inh: blocks human Rad51 in homologous recombination. Q06609. hRad51 DNA strand exchange, fluorescence dequenching. inhibition, % at 10 µM. 200,000 compounds, 0.085% hits. AID 1385;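 active = inhibition above 40% at the single screening dose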
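Test system: preformed human Rad51 ssDNA filaments; also added: Donor/quencher-labelled 47-bp dsDNA substrate; doses: 10 µM final, single point; times: 37 °C 15-min filament assembly, 30-min compound preincubation, 15-min exchange; detection: FRET fluorescence dequenching, excitation 485 nm, emission 520 nm; read-out basis: Fluorescence-based percent inhibition, control- and blank-normalised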
Lmaj promast: Leishmania major promastigote growth inhibition; Leishmania major promastigotes, resazurin fluorescence viability; inhibition, % at 10 µM; AID 1063; 200,000 compounds, 9% hits;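 also: promastigotes grown with compound for 44 hours at 28 °C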
PKD1 kinase inh: blocks activity of human protein kinase D1. Q15139. PKD1 kinase fluorescence polarization assay. inhibition, % (test concentration not listed). 200,000 compounds, 0.056% hits. AID 797
Wee1 degr inh: blocks degradation of human Wee1 kinase | reporter increase, % at 5 µM | 220,000 compounds, 1.2% hits | HeLa Luc-Wee1K328M stability, luciferase luminescence; 100% = proteasome inhibitor MG132 effect | P30291;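 active = activation above the mean of all tested compounds plus 3 SD, set per screening run, cut at about 8.8% in these data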;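 also: cells exposed to compound for 20 h before luminescence read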
Target sequence (P30291 whole entry K328M): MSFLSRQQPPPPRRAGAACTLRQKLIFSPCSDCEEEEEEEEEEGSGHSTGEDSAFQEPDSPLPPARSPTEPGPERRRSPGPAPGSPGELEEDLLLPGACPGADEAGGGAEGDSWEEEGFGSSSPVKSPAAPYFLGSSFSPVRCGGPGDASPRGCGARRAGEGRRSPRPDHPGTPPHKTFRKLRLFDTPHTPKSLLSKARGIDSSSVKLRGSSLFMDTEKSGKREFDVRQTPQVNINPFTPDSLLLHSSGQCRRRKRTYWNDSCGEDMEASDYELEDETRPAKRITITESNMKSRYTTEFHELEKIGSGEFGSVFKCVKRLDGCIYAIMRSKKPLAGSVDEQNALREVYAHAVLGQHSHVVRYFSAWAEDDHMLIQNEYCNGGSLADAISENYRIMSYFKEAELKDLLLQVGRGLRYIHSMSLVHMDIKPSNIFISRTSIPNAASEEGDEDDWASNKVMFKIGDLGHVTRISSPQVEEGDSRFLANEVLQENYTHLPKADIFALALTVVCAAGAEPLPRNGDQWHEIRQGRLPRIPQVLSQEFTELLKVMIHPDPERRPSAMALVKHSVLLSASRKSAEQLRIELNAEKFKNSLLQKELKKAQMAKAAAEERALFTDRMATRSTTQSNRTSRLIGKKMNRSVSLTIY
A number is an active result; 0 = inactive; - = no result given. This is a sample that favours compounds with a hit; in the whole collection about 12% have one here. Rule as the data show it, unless noted: active = inhibition above about 50%; inactive = the rest.

SMILES	CHOP inhibitor	Arbovirus anti	Rad51 HR inh	Lmaj promast	PKD1 kinase inh	Wee1 degr inh
Cc1ccc(Sc2cnc3ccccc3n2)cc1	86	0	0	0	0	0
CC(=O)N/C(=C/c1ccc(OS(=O)(=O)c2ccc(C)cc2)cc1)C(=O)NCCCO	0	-	0	-	-	0
CC1(C)NC(=O)N(c2ccc([N+](=O)[O-])c(C(F)(F)F)c2)C1=O	0	-	-	-	-	-
CCCC(=O)Nc1nc(C)c(-c2csc(Nc3ccccc3OC)n2)s1	0	0	0	59.3	0	0
O=C1c2cccnc2C(=O)N1CNc1ccc(Cl)cc1	0	0	0	0	0	0
C=CCNc1nc(N)c(C(=O)c2ccc3c(c2)OCO3)s1	0	0	0	50	0	0
Cc1ccc(C(C)C)c(OCc2ccc(C(=O)N/N=C/c3cccc(O)c3O)cc2)c1	107	0	0	100	0	0
Cc1ccc([N+](=O)[O-])cc1S(=O)(=O)NCCc1c(C)[nH]c2c(C)cccc12	0	0	0	66	0	0
CSc1nc(N)c2ncn([C@@H]3O[C@H](COP(=O)(O)OP(=O)(O)O)[C@H](O)C3O)c2n1 (stereo partly specified)	0	-	-	-	-	-
CC(C)Cn1nc(NC(=O)c2cccs2)c2cc3ccccc3nc21	0	-	0	-	-	0
CCOC(=O)CNC(=S)n1cnc(N)n1	0	0	0	0	0	0
CC(C)CC(=O)NC(=S)Nc1cccc(NC(=O)c2ccccc2Cl)c1	0	0	0	0	0	0
CC(C)(C)NC(=O)C1Cc2ccccc2CN1 (stereo unspecified)	0	0	0	0	0	0
COC(=O)c1nnn(-c2nc(N3CCOCC3)nc(N3CCOCC3)n2)c1C	0	0	0	0	0	0
Cc1cc(N2CCCC2)nc2ccc(NC(=S)NCCCOC(C)C)cc12	0	0	0	92.8	0	0
COc1ccc(OC)c2c1C(=O)c1ccccc1C2=O	0	0	0	0	0	0
COc1ccc2c3c(c(=O)oc2c1OCC(=O)O)CCCC3	0	0	0	61	0	0
O=[N+]([O-])c1ccc(Nc2ccccc2)nc1	0	0	0	56	0	0
COc1ccccc1N1CCN(C(C)C(=O)N2CC(C)OC(C)C2)CC1 (stereo unspecified)	0	0	0	0	0	0
CCOC(=O)c1c(/N=C/N(C)C)sc(/C=N/Nc2ccccc2)c1-c1ccccc1Cl	0	0	0	0	0	0
Cc1ccc2nc(C(=O)N3CCc4c([nH]c5ccccc45)C3c3ccccn3)cn2c1 (stereo unspecified)	0	0	0	68	0	0
O=S(=O)(c1ccc(F)cc1)N1CN(Cc2ccco2)c2nc3ccccc3nc21	0	0	0	97	0	0
O=C(O)c1csc(-n2nc(-c3ccccc3)cc2C(F)(F)F)n1	0	0	0	0	0	0
Cn1c(=O)c(C(=O)COc2ccc(F)cc2Cl)c(N)n(Cc2ccccc2)c1=O	79	0	0	56	0	0
O=c1[nH]c2ccccc2[n+]([O-])c1-c1ccccc1	0	0	0	0	0	0
SMILES	CHOP inhibitor	Arbovirus anti	Rad51 HR inh	Lmaj promast	PKD1 kinase inh	Wee1 degr inh
Cn1c(=O)c(=O)n(C)c2cc(S(=O)(=O)N3CCN(c4cccc(C(F)(F)F)c4)CC3)ccc21	0	0	0	0	0	0
COc1ccc(C[C@H]2CN3C(=NC[C@@H]3Cc3ccccc3)N2CCNC(=O)c2ccc(C)c(Br)c2)cc1	0	0	0	95	0	0
O=C(/C=C/Nc1ccc(Cc2ccc(N/C=C/C(=O)C(F)(F)F)cc2)cc1)C(F)(F)F	0	0	0	0	0	0
CCN(CC)C(=O)CN(c1cc2c(cc1OC)oc1ccccc12)S(=O)(=O)c1ccc(C)cc1	0	0	0	69	0	0
CN(C)C(=O)c1ccc(NC(=O)c2ccccc2Sc2ccccc2C#N)cc1	0	0	0	0	0	0
CCOC(=O)c1cc2sc(C)cc2n1CC(=O)Nc1cccc(C)c1C	74	0	0	0	0	0
CC1CCc2c(sc(NC(=S)NC(=O)c3ccccc3)c2C#N)C1 (stereo unspecified)	70.9	-	0	-	-	0
CCSc1nnc2ccc(-c3ccco3)nn12	0	0	0	0	0	0
CCOC(=O)c1[nH]c(C)c(C(=O)OCC(=O)Nc2sc3c(c2C#N)CCCCC3)c1C	84	0	0	0	0	0
N#Cc1cc2c(nc1S(=O)(=O)Cc1ccccc1)CCCC2	0	0	0	0	0	0
O=C(CNc1cccc2ccccc12)N/N=C/c1ccc[nH]1	0	-	0	-	-	0
CCOc1ccc(C(CC(=O)O)NC(=O)c2cccs2)cc1OC (stereo unspecified)	0	0	0	0	0	0
CCOC(=O)c1cc(-c2ccncc2)nc2c1c(C)nn2-c1ccccn1	0	0	0	100	0	0
Cc1cccc(C(=O)Nc2nnc(-c3cccnc3)o2)c1	0	0	0	64.8	0	0
CC[n+]1c(/C=C(/C)SC)sc2ccccc21	0	0	0	83	0	0
O=C(OCCNc1nc(-c2ccccc2)nc2ccccc12)c1cccnc1	0	0	0	57	0	0
COc1ccc2c(-c3ccccc3)cc(SCC(=O)NC(N)=O)nc2c1	77	0	0	0	0	0
Cc1nc(C(=O)N/N=C/c2[nH]ncc2Br)cs1	0	-	0	-	-	0
O=C(Cn1cnc2cc([N+](=O)[O-])ccc2c1=O)NCc1ccccc1	0	0	-	59.9	0	0
O=C(O)c1ccc(Cl)c(NC(=S)NC(=O)c2ccccc2[N+](=O)[O-])c1	0	0	0	0	0	0
COc1ccccc1CNCCCCCCNCCCCCCCCNCCCCCCNCc1ccccc1OC	0	-	-	-	-	-
CCOC(=O)N1CCC(N(CCN(C)C)C(=S)Nc2ccccc2OCC)CC1	0	0	0	0	0	0
Cc1ccc(-c2nc3ccccc3n3c(C)nnc23)cc1	0	0	0	0	0	0
Cc1cccn2c(CN3CCNC(=O)CC3)c(C(=O)N(C)CCc3ccccc3)nc12	0	0	-	0	0	0
CN1C(=S)N(c2cccnc2)C(=O)/C1=C\c1ccc(N(C)C)cc1	0	0	0	0	0	0
COC(=O)c1ccccc1NC(=O)CSc1nnc(-c2cccnc2)n1N	0	0	44	0	0	0
COc1ccc(N2CCN(C3CC(=O)N(Cc4ccccc4)C3=O)CC2)cc1 (stereo unspecified)	0	0	0	0	0	0
O=C(Cn1nnc(-c2ccccc2NC(=O)c2ccccc2F)n1)NC1CCCC1	0	0	0	0	0	0
